We go through 13 compounds from paper PMC2771199 (Bioorganic & medicinal chemistry, 2009).

SMILES strings stand for the structures. “Also recorded” adds a separate entry of the source. Like-named read-outs stand apart in the source and are kept apart here. Where a SMILES comes first, the peptide text is derived from it. The star is where a group is joined. Dnp = O=[N+]([O-])c1ccc(*)c([N+](=O)[O-])c1 Some results are limits rather than exact numbers.

Test [1] concerns the target T1, LPA4 (Homo sapiens, UniProt Q99677). As to conditions: read-out: IC50 LPA4; previously reported antagonists; NE no effect; cited from earlier work.
Test [2] addresses T2, LPA3 (Homo sapiens, UniProt Q9UBY5).
T2 sequence (Q9UBY5 1-353): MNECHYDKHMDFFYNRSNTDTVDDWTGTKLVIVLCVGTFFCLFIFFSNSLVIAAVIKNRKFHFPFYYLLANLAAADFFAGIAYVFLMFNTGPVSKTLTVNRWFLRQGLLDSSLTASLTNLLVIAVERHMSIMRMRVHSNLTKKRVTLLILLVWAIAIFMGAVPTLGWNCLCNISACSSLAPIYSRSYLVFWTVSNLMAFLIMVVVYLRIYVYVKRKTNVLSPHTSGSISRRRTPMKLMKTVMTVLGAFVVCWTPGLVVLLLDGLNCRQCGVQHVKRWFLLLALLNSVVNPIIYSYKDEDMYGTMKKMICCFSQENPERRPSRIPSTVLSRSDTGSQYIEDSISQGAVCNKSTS
The note with it: previously reported antagonists, cited from earlier work.

The target in test [3] is T3, LPA1 (Homo sapiens, UniProt Q92633). The note with it: read-out: IC50 LPA1; previously reported antagonists; NE no effect; cited from earlier work.
T3 sequence (Q92633 whole entry, species assumed): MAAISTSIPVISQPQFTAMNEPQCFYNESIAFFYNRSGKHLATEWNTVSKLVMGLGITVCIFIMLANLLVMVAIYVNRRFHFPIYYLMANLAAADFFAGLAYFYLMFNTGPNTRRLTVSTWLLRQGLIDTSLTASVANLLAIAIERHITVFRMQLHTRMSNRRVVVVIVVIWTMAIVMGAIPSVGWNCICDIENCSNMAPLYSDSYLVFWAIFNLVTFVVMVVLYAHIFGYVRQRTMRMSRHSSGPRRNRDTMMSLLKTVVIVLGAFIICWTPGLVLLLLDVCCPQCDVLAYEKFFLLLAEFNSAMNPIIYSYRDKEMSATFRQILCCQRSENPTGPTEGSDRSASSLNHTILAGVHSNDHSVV
Test [4] has as its target T4, LPA2 (Homo sapiens, UniProt Q9HBW0). The note with it: previously reported antagonists, cited from earlier work; for IC50: read-out: IC50 LPA2, NE no effect.
In test [5] the target is T5, LPA5 (Homo sapiens, UniProt Q9H1C0). As to conditions: read-out: IC50 LPA5; previously reported antagonists; NE no effect; cited from earlier work.
T5 sequence (Q9H1C0 whole entry, species assumed): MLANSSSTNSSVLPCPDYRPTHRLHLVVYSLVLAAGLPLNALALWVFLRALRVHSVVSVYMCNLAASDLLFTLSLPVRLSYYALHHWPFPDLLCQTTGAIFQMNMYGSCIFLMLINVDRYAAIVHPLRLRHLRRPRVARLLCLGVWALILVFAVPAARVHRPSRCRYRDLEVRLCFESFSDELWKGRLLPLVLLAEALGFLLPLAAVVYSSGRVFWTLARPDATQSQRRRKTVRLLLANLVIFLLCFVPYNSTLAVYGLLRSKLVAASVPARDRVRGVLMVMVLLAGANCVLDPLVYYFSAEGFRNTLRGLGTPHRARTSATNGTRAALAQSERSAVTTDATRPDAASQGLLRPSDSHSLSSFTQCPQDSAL
The target of test [6] is T3, LPA1. Kind of test: LPA receptor-promoted intracellular Ca2+ mobilization, LPA1. In kind it is cell-based. As to conditions: for IC50: read-out: IC50 LPA1, dose response; for LPA1 antagonist activity (in words): Ca2+ assay. In short, it runs like this: (§1)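 Cells stably expressing the given LPA receptor were plated and cultured overnight, then moved to serum-free medium for 4-6 h and loaded with fura-2. Intracellular Ca2+ was read on a plate fluorometer as the ratio of 520 nm emission under 340 vs 380 nm excitation. Test compounds were dissolved in methanol, diluted in buffer, and run in quadruplicate. IC50 was taken from concentration-response curves.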
(A change in cytosolic calcium serves as a functional read-out for many receptors and channels.)

Test [7] has as its target T1, LPA4. Kind of test: LPA receptor-promoted intracellular Ca2+ mobilization, LPA4. In kind it is cell-based. The note with it: read-out: IC50 LPA4; dose response. In short, it runs like this: as §1
Test [8] addresses T5, LPA5. Kind of test: LPA receptor-promoted intracellular Ca2+ mobilization, LPA5. Type of test: cell-based. The note with it: for IC50: read-out: IC50 LPA5, dose response. The method in brief: as §1
Test [9] addresses T4, LPA2. Kind of test: LPA receptor-promoted intracellular Ca2+ mobilization, LPA2. The note with it: read-out: IC50 LPA2; dose response. In kind it is cell-based. The method in brief:
as §1

Test [10] addresses T2, LPA3. Kind of test: LPA receptor-promoted intracellular Ca2+ mobilization, LPA3. In kind it is cell-based. As to conditions: for % inhibition at 10μM: Table 3, LPA3 inhibition; for LPA3 antagonist activity (in words): Ca2+ assay.
The mark [11] stands for this setting: 10 μM compound against 200 nM LPA.

T4 sequence (Q9HBW0 whole entry, species assumed): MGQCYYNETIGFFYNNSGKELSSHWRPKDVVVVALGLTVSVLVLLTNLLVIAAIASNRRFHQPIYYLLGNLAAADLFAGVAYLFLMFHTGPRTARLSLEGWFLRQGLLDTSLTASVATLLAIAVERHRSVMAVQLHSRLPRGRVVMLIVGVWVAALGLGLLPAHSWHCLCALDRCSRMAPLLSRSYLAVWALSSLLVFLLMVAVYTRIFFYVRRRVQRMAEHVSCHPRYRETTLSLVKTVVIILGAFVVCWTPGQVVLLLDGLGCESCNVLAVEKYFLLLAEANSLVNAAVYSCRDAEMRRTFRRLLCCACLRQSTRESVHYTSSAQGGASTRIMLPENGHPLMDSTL
T1 sequence (Q99677 whole entry, species assumed): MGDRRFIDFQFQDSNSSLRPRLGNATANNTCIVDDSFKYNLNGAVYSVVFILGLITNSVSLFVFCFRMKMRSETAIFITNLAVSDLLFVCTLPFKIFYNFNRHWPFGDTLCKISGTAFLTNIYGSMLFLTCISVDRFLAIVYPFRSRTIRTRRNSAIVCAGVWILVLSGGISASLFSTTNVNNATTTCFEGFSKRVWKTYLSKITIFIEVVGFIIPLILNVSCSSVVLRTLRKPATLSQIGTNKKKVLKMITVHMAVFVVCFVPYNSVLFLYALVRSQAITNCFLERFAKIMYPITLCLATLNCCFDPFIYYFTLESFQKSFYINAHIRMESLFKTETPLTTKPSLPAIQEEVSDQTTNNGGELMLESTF

Take `NCC(=O)N[C@@H](CSc1ccc([N+](=O)[O-])cc1[N+](=O)[O-])C(=O)N[C@@H](CCC(=O)O)C(=O)O` [Compound 1] (H-Gly-Cys(Dnp)-Glu-OH): the IC50 on LPA4 [1], at LPA1 [3], on LPA2 [4] and on LPA5 [5] was greater than 10 µM each time. For the same compound, the “Imax LPA3” value on LPA3 [2] is listed as 69.8%.
For `O=C(O)/C=C/C(=O)Nc1cccc(NC(=O)/C=C/C(=O)O)c1` [Compound 2], the IC50 on LPA4 [1] was greater than 10 µM; on LPA3 [2] (read-out: IC50 LPA3, NE no effect) it was greater than 10 µM; at LPA5 [5], greater than 10 µM.
Take `O=C(O)/C=C/C(=O)Nc1cccc(NC(=O)/C=C/C(=O)O)c1C(=O)O` [Compound 3]: the 50% inhibitory concentration (IC50) on LPA4 [1], on LPA1 [3] and on LPA5 [5] was greater than 10 µM in each case. Also, the “Imax LPA3” value on LPA3 [2] is 81.7%. Besides, the “Imax LPA2” value on LPA2 [4] is recorded as 53.3%.
Turning to `O=C(O)/C=C/C(=O)Nc1ccc(Oc2cccc(Oc3ccc(NC(=O)/C=C/C(=O)O)cc3)c2)cc1` [Compound 4], the IC50 at LPA4 [1] and at LPA5 [5] was greater than 10 µM throughout.
As to `O=C(O)CN1C(=O)c2ccc(Oc3cccc([N+](=O)[O-])c3)cc2C1=O` [Compound 5, [5-(3-nitrophenoxy)-1,3-dioxo-1,3-dihydro-2-isoindol-2-yl]acetic acid], the IC50 at LPA1 [6], on LPA4 [7], at LPA4 [1], on LPA5 [8], on LPA2 [9] and at LPA1 [3] was greater than 10 µM in each case. Moreover, the IC50 at LPA2 [4] and at LPA5 [5] was greater than 10 µM each time.
Take `O=C(O)COc1ccc(N2C(=O)c3ccc(Oc4cccc([N+](=O)[O-])c4)cc3C2=O)cc1` [Compound 6]: the “% inhibition at 10μM” value at LPA3 [10] (setting [11]) is on record as “agonist”.
With `O=C1c2ccc(Oc3cccc([N+](=O)[O-])c3)cc2C(=O)N1Cc1cccnc1` [Compound 8], the “LPA3 antagonist activity (in words)” value on LPA3 [10] is recorded as “active”.
For the compound `O=C(O)CN1C(=O)c2ccc(Oc3ccc([N+](=O)[O-])cc3)cc2C1=O` [Compound 11], the IC50 at LPA1 [6] is greater than 10 µM; on LPA4 [7], greater than 10 µM; at LPA3 [10] (read-out: IC50 LPA3, dose response, activation by 200 nM LPA) it was greater than 10 µM; at LPA5 [8], greater than 10 µM; at LPA2 [9], greater than 10 µM. Further, the “LPA3 antagonist activity (in words)” value on LPA3 [10] was “no inhibition; also recorded: no activity”; on LPA3 [10] (listed as compound 11), “no antagonist activity”. At LPA3 [10] (read-out: Percent inhibiton at 10μM, Table 2, 10 μM compound against 200 nM LPA), the inhibition at 10 µM was less than 10%.
Take `Cc1ccc(Oc2ccc3c(c2)C(=O)N(CC(=O)O)C3=O)cc1` [Compound 12]: the “LPA1 antagonist activity (in words)” value on LPA1 [6] is on record as “LPA1 antagonists”. For the same compound, the IC50 at LPA4 [7], on LPA5 [8] and on LPA2 [9] was greater than 10 µM in each case.
With `Cc1ccc(Oc2ccc3c(c2)C(=O)N(CC2CCCO2)C3=O)cc1` (stereo not shown) [Compound 14], the “LPA3 antagonist activity (in words)” value on LPA3 [10] is listed as “not active”.
`O=C(O)CN1C(=O)c2ccc(C(=O)c3cccc([N+](=O)[O-])c3)cc2C1=O` [Compound 15]: at LPA3 [10] (setting [11]), the “% inhibition at 10μM” value is recorded as “Agonist”.
On the same count and under the same terms, the result for `CC(=O)COc1ccc(NC(=O)CN2C(=O)c3ccc([N+](=O)[O-])cc3C2=O)cc1` [Compound 18] reads “Agonist”.
`O=C(O)c1ccc2c(c1)C(=O)N(c1cccc(Oc3ccc([N+](=O)[O-])cc3)c1)C2=O` [Compound 20]: the “LPA1 antagonist activity (in words)” value on LPA1 [6] is on record as “LPA1 antagonists”. Further, the IC50 at LPA4 [7] and at LPA2 [9] was greater than 10 µM in each case. Also, the “fold increase in potency compared to compound 5” value at LPA3 [10] (LPA3 IC50 versus compound 5) worked out at 6 fold. Moreover, on LPA3 [10] (setting [11]), the “% inhibition at 10μM” value is reported as greater than 50%. Besides, on LPA5 [8] (Ca2+ assay), the “LPA5 antagonist activity (in words)” value is on record as “LPA5 antagonist”.

By IC50 is commonly meant the concentration that inhibits the measured activity by half. As a reminder, the % inhibition is the drop in the measured response relative to a control, in per cent. Read a high % inhibition as strong suppression.
